In brackets after ≈: the same amount, converted by molar mass.
What was measured:
Assay type in all cases: functional
Staphylococcus aureus [1] = test: Antibacterial activity against Methicillin-resistant Staphylococcus aureus ATCC 33591 assessed as inhibition of bacterial growth at 50 uM measured after 48 hrs by agar well diffusion method; conditions: read-out: IZ
Method in brief: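 Agar well diffusion on Mueller Hinton agar seeded with bacteria at 0.5 McFarland. […] Incubated 48 h at 37 °C aerobically; zone of inhibition diameter (mm) measured. Triplicate.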

Staphylococcus aureus [2] = test: Antibacterial activity against Staphylococcus aureus MTCC 740 assessed as inhibition of bacterial growth at 50 uM measured after 48 hrs by agar well diffusion method; conditions: read-out: IZ
Staphylococcus aureus [3] = test: Antibacterial activity against clinically isolated Methicillin-resistant Staphylococcus aureus assessed as inhibition of bacterial growth at 50 uM measured after 48 hrs by agar well diffusion method; conditions: read-out: IZ
Escherichia coli [4] = test: Antibacterial activity against clinically isolated Escherichia coli RBRJ005 assessed as inhibition of bacterial growth at 50 uM measured after 48 hrs by agar well diffusion method; conditions: read-out: IZ
Escherichia coli [5] = test: Antibacterial activity against Escherichia coli MTCC 119 assessed as inhibition of bacterial growth at 50 uM measured after 48 hrs by agar well diffusion method; conditions: read-out: IZ
Acinetobacter baumannii = test: Antibacterial activity against clinically isolated Acinetobacter baumannii RBRJ027 assessed as inhibition of bacterial growth at 50 uM measured after 48 hrs by agar well diffusion method; conditions: read-out: IZ
Staphylococcus aureus [6] = test: Antibacterial activity against clinically isolated Staphylococcus aureus RBRJ010 assessed as inhibition of bacterial growth at 50 uM measured after 48 hrs by agar well diffusion method; conditions: read-out: IZ
Klebsiella pneumoniae [7] = test: Antibacterial activity against Klebsiella pneumoniae MTCC 109 assessed as inhibition of bacterial growth at 50 uM measured after 48 hrs by agar well diffusion method; conditions: read-out: IZ
Pseudomonas aeruginosa = test: Antibacterial activity against Pseudomonas aeruginosa MTCC 424 assessed as inhibition of bacterial growth at 50 uM measured after 48 hrs by agar well diffusion method; conditions: read-out: IZ
Enterobacter cloacae = test: Antibacterial activity against clinically isolated Enterobacter cloacae RBRJ017 assessed as inhibition of bacterial growth at 50 uM measured after 48 hrs by agar well diffusion method; conditions: read-out: IZ
Escherichia coli [8] = test: Antibacterial activity against clinically isolated Escherichia coli RBRJ013 assessed as inhibition of bacterial growth at 50 uM measured after 48 hrs by agar well diffusion method; conditions: read-out: IZ
[9] = system: Staphylococcus epidermidis; test: Antibacterial activity against Staphylococcus epidermidis MTCC 435 assessed as inhibition of bacterial growth at 50 uM measured after 48 hrs by agar well diffusion method; conditions: read-out: IZ
Enterococcus faecalis [10] = test: Antibacterial activity against Enterococcus faecalis MTCC 439 assessed as inhibition of bacterial growth at 50 uM measured after 48 hrs by agar well diffusion method; conditions: read-out: IZ
Enterococcus faecalis [11] = test: Antibacterial activity against clinically isolated Enterococcus faecalis RBRJ015 assessed as inhibition of bacterial growth at 50 uM measured after 48 hrs by agar well diffusion method; conditions: read-out: IZ
Klebsiella pneumoniae [12] = test: Antibacterial activity against clinically isolated Klebsiella pneumoniae RBRJ019 assessed as inhibition of bacterial growth at 50 uM measured after 48 hrs by agar well diffusion method; conditions: read-out: IZ
Klebsiella pneumoniae [13] = test: Antibacterial activity against clinically isolated Klebsiella pneumoniae RBRJ024 assessed as inhibition of bacterial growth at 50 uM measured after 48 hrs by agar well diffusion method; conditions: read-out: IZ
Staphylococcus aureus [14] = test: Antibacterial activity against clinically isolated Staphylococcus aureus RBRJ010 assessed as inhibition of bacterial growth measured after 48 hrs by broth microdilution method
Staphylococcus aureus [15] = test: Bactericidal activity against clinically isolated Staphylococcus aureus RBRJ010 assessed as inhibition of bacterial growth measured after 48 hrs by agar plate method
Method in brief: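 MBC: 10 μL from wells showing no INT colour change after broth microdilution subcultured on drug-free Mueller Hinton agar, 48 h at 37 °C aerobically; lowest concentration with no visible growth taken as MBC (μM). Triplicate.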

Staphylococcus aureus [16] = test: Bactericidal activity against Staphylococcus aureus MTCC 740 assessed as inhibition of bacterial growth measured after 48 hrs by agar plate method
Method in brief: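 MBC: aliquots from microdilution wells without colour change subcultured on drug-free Mueller Hinton agar, 48 h at 37 °C aerobically. MBC is the lowest concentration with no visible growth. Triplicate.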

Staphylococcus aureus [17] = test: Antibacterial activity against Staphylococcus aureus MTCC 740 assessed as inhibition of bacterial growth measured after 48 hrs by broth microdilution method

Structure (SMILES)	zone of inhibition at 50 µM (Staphylococcus aureus [1])	zone of inhibition at 50 µM (Staphylococcus aureus [2])	zone of inhibition at 50 µM (Staphylococcus aureus [3])	zone of inhibition at 50 µM (Escherichia coli [4])	zone of inhibition at 50 µM (Escherichia coli [5])	zone of inhibition at 50 µM (Acinetobacter baumannii)	zone of inhibition at 50 µM (Staphylococcus aureus [6])	zone of inhibition at 50 µM (Klebsiella pneumoniae [7])	zone of inhibition at 50 µM (Pseudomonas aeruginosa)	zone of inhibition at 50 µM (Enterobacter cloacae)	zone of inhibition at 50 µM (Escherichia coli [8])	zone of inhibition at 50 µM [9]	zone of inhibition at 50 µM (Enterococcus faecalis [10])	zone of inhibition at 50 µM (Enterococcus faecalis [11])	zone of inhibition at 50 µM (Klebsiella pneumoniae [12])	zone of inhibition at 50 µM (Klebsiella pneumoniae [13])	MIC (Staphylococcus aureus [14])	MBC (Staphylococcus aureus [15])	MBC (Staphylococcus aureus [16])	MIC (Staphylococcus aureus [17])
Cc1ccc(C(C)C)c(OCc2cn(CCN3C(=O)C(=O)c4cc(I)ccc43)nn2)c1	13.1 mm	15.2 mm	13.2 mm	10.3 mm	11.3 mm	12.1 mm	14.1 mm	12.7 mm	10.4 mm	13.1 mm	11.3 mm	13.4 mm	12.2 mm	12.9 mm	11.6 mm	12.2 mm	–	–	–	–
Cc1ccc(C(C)C)c(OCc2cn(CCN3C(=O)C(=O)c4cc(Br)ccc43)nn2)c1	13.3 mm	16.2 mm	14.2 mm	12.5 mm	12.5 mm	12.5 mm	16.4 mm	13.2 mm	14 mm	13.3 mm	13.2 mm	15.3 mm	13.6 mm	12.4 mm	11.2 mm	12.3 mm	–	–	–	–
Cc1ccc(C(C)C)c(OCc2cn(CCN3C(=O)C(=O)c4cc(C)ccc43)nn2)c1	16 mm	18.2 mm	16.2 mm	12.7 mm	17.1 mm	12.7 mm	21.2 mm	16.6 mm	11.3 mm	14.2 mm	11.4 mm	19.6 mm	14.3 mm	16.3 mm	15.4 mm	15.7 mm	31.2 µM (≈ 13.1 µg/mL)	62.5 µM (≈ 26.2 µg/mL)	–	–
Cc1ccc(C(C)C)c(OCc2cn(CCCCN3C(=O)C(=O)c4cc(I)ccc43)nn2)c1	14 mm	16.9 mm	13.5 mm	10.4 mm	10.2 mm	10.1 mm	11.9 mm	12.2 mm	10.6 mm	10.2 mm	10.9 mm	13.5 mm	10.1 mm	11.2 mm	10.7 mm	10.1 mm	–	–	–	–
Cc1ccc(C(C)C)c(OCc2cn(CCCCN3C(=O)C(=O)c4ccccc43)nn2)c1	19 mm	22.1 mm	19.6 mm	13.6 mm	16.5 mm	11.2 mm	16.2 mm	15.2 mm	13.7 mm	12.6 mm	11.5 mm	16.2 mm	13.2 mm	17.6 mm	14.4 mm	15.6 mm	–	–	31.2 µM (≈ 13.5 µg/mL)	15.6 µM (≈ 6.75 µg/mL)
COc1ccc2c(c1)C(=O)C(=O)N2CCCCn1cc(COc2cc(C)ccc2C(C)C)nn1	13.2 mm	19 mm	15.2 mm	14.2 mm	14.4 mm	10.2 mm	13.2 mm	14.7 mm	11.3 mm	10.9 mm	11.3 mm	12.6 mm	11.2 mm	13.2 mm	12.2 mm	11.3 mm	–	–	–	–
Cc1ccc(C(C)C)c(OCc2cn(CCCCN3C(=O)C(=O)c4cc(F)ccc43)nn2)c1	16.4 mm	19.2 mm	16.2 mm	12.2 mm	11.2 mm	11.8 mm	12.2 mm	14.4 mm	12.2 mm	12.5 mm	11.1 mm	15.1 mm	10 mm	14.6 mm	13.2 mm	11.3 mm	–	–	–	–
Cc1ccc(C(C)C)c(OCc2cn(CCCCN3C(=O)C(=O)c4cc(Br)ccc43)nn2)c1	13.1 mm	18.1 mm	13.5 mm	11.8 mm	11.1 mm	10.7 mm	11.2 mm	13.5 mm	11.3 mm	11.1 mm	11 mm	14.2 mm	10.3 mm	13.8 mm	11.4 mm	10.9 mm	–	–	–	–
Cc1ccc(C(C)C)c(OCc2cn(CCN3C(=O)C(=O)c4cc(Cl)ccc43)nn2)c1	14.6 mm	19.3 mm	14.3 mm	13.2 mm	13.6 mm	12 mm	19.6 mm	15.1 mm	14.1 mm	14.2 mm	13.1 mm	16.2 mm	11.2 mm	15.2 mm	15.2 mm	13.6 mm	–	–	–	–
Cc1ccc(C(C)C)c(OCc2cn(CCCCN3C(=O)C(=O)c4cc(C)ccc43)nn2)c1	14.2 mm	19.5 mm	15.8 mm	13.1 mm	15.5 mm	10.4 mm	14.6 mm	15.4 mm	12.9 mm	11.6 mm	11.4 mm	11.4 mm	12.4 mm	15.3 mm	13.2 mm	12.2 mm	–	–	–	–
Cc1ccc(C(C)C)c(OCc2cn(CCN3C(=O)C(=O)c4cc(F)ccc43)nn2)c1	15.3 mm	20.3 mm	16.6 mm	14.3 mm	13.3 mm	11.9 mm	19.2 mm	15.2 mm	14.2 mm	14.2 mm	14.2 mm	17.3 mm	15.1 mm	19.3 mm	14.2 mm	13.2 mm	–	–	125 µM (≈ 52.8 µg/mL)	62.5 µM (≈ 26.4 µg/mL)
Cc1ccc(C(C)C)c(OCc2cn(CCCCN3C(=O)C(=O)c4cc(Cl)ccc43)nn2)c1	13.6 mm	18.4 mm	14.2 mm	12.3 mm	10.3 mm	11.1 mm	12.6 mm	13.2 mm	12.4 mm	11.5 mm	11.4 mm	14.3 mm	11.2 mm	13.4 mm	12.3 mm	10.3 mm	–	–	–	–
